ChEMBL document CHEMBL1275251, “Mutant selection window and characterization of allelic diversity for ciprofloxacin-resistant mutants of Rhodococcus equi” (Antimicrob Agents Chemother, 2010)
≈ marks a conversion by molar mass, not a printed value. Calls of active or inactive are those of the source. The rule behind the calls is not given here.

How the values were obtained:
Prescottella equi [1] = test: Antibacterial activity against Rhodococcus equi ATCC 6939T harboring GyrA Ser83Ile mutation selected on 12 ug/ml of compound treated culture by broth microdilution method; type: functional; settings: Rhodococcus (subgen. Prescottella) equi
Procedure, shortened: (§1)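 Mutants were selected by plating at least 1 × 10^10 cells, grown 48 h at 35°C in brain heart infusion broth, on ciprofloxacin-containing Columbia blood agar base for 4 days at 35°C. Each was confirmed by two passages at the selecting concentration and one drug-free passage. MIC was then read by broth microdilution in cation-supplemented Mueller-Hinton broth per CLSI M24-A. Each experiment was done twice.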

Prescottella equi [2] = test: Antibacterial activity against Rhodococcus equi ATCC 6939T harboring GyrA Asp87Tyr mutation selected on 4 ug/ml of compound treated culture by broth microdilution method; type: functional, organism-based; procedure, shortened: as §1
Prescottella equi [3] = test: Antibacterial activity against Rhodococcus equi W5234 harboring GyrA Ser83Arg mutation selected on 16 ug/ml of compound treated culture by broth microdilution method; type: functional; settings: Rhodococcus (subgen. Prescottella) equi; procedure, shortened: as §1
Prescottella equi [4] = test: Antibacterial activity against Rhodococcus equi ATCC 6939T isolated from lung abscess of horse; type: functional; settings: Rhodococcus (subgen. Prescottella) equi
Procedure, shortened: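 Cells grown 48 h at 35°C with shaking in brain heart infusion broth, then resuspended. MIC by broth microdilution in cation-supplemented Mueller-Hinton broth per CLSI M24-A. For MIC99 and MPC, ≥1 × 10^10 cells were plated on Columbia blood agar base containing a range of ciprofloxacin concentrations and incubated 4 days at 35°C. Resistant-colony fraction relative to CFU on drug-free plates was plotted against concentration. Run twice.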

Prescottella equi [5] = test: Antibacterial activity against Rhodococcus equi ATCC 6939T harboring GyrA Asp87Gly mutation selected on 6 ug/ml of compound treated culture by broth microdilution method; type: functional; settings: Rhodococcus (subgen. Prescottella) equi; procedure, shortened: as §1
Prescottella equi [6] = test: Antibacterial activity against Rhodococcus equi W5234 harboring GyrB Asn464Asp mutation selected on 1 ug/ml of compound treated culture by broth microdilution method; type: functional; settings: Rhodococcus (subgen. Prescottella) equi; procedure, shortened: as §1
Prescottella equi [7] = test: Antibacterial activity against Rhodococcus equi W5234 harboring GyrA Ser83Arg mutation selected on 12 ug/ml of compound treated culture by broth microdilution method; type: functional; settings: Rhodococcus (subgen. Prescottella) equi; procedure, shortened: as §1
Prescottella equi [8] = test: Antibacterial activity against Rhodococcus equi ATCC 6939T selected on 8 ug/ml of compound treated culture by broth microdilution method; type: functional, organism-based; procedure, shortened: as §1
Prescottella equi [9] = test: Antibacterial activity against Rhodococcus equi ATCC 6939T harboring GyrA Ser83Arg mutation selected on 8 ug/ml of compound treated culture by broth microdilution method; type: functional; settings: Rhodococcus (subgen. Prescottella) equi; procedure, shortened: as §1
Prescottella equi [10] = test: Antibacterial activity against Rhodococcus equi ATCC 6939T harboring GyrA Ser83Arg mutation selected on 2 ug/ml of compound treated culture by broth microdilution method; type: functional, organism-based; procedure, shortened: as §1
Prescottella equi [11] = test: Antibacterial activity against Rhodococcus equi ATCC 6939T harboring GyrA Ser83Arg mutation selected on 12 ug/ml of compound treated culture by broth microdilution method; type: functional; settings: Rhodococcus (subgen. Prescottella) equi; procedure, shortened: as §1
Prescottella equi [12] = test: Antibacterial activity against Rhodococcus equi W5234 harboring GyrA Asp87Asn mutation selected on 8 ug/ml of compound treated culture by broth microdilution method; type: functional, organism-based; procedure, shortened: as §1
Prescottella equi [13] = test: Antibacterial activity against Rhodococcus equi W5234 selected on 1 ug/ml of compound treated culture by broth microdilution method; type: functional; settings: Rhodococcus (subgen. Prescottella) equi; procedure, shortened: as §1
Prescottella equi [14] = test: Antibacterial activity against Rhodococcus equi ATCC 6939T harboring GyrA Asp87Asn mutation selected on 4 ug/ml of compound treated culture by broth microdilution method; type: functional, organism-based; procedure, shortened: as §1
Prescottella equi [15] = test: Antibacterial activity against Rhodococcus equi W5234 harboring GyrA Ser83Arg mutation selected on 4 ug/ml of compound treated culture by broth microdilution method; type: functional; settings: Rhodococcus (subgen. Prescottella) equi; procedure, shortened: as §1
Prescottella equi [16] = test: Antibacterial activity against Rhodococcus equi ATCC 6939T harboring GyrA Ser83Ile mutation selected on 16 ug/ml of compound treated culture by broth microdilution method; type: functional; settings: Rhodococcus (subgen. Prescottella) equi; procedure, shortened: as §1
Prescottella equi [17] = test: Antibacterial activity against Rhodococcus equi ATCC 6939T selected on 2 ug/ml of compound treated culture by broth microdilution method; type: functional; settings: Rhodococcus (subgen. Prescottella) equi; procedure, shortened: as §1
Prescottella equi [18] = test: Antibacterial activity against Rhodococcus equi W5234 harboring GyrA Ser83Arg mutation selected on 6 ug/ml of compound treated culture by broth microdilution method; type: functional; settings: Rhodococcus (subgen. Prescottella) equi; procedure, shortened: as §1
Prescottella equi [19] = test: Antibacterial activity against Rhodococcus equi ATCC 6939T harboring GyrA Ser83Arg mutation selected on 16 ug/ml of compound treated culture by broth microdilution method; type: functional; settings: Rhodococcus (subgen. Prescottella) equi; procedure, shortened: as §1
Prescottella equi [20] = test: Antibacterial activity against Rhodococcus equi W5234 harboring GyrA Asp87Gly mutation selected on 6 ug/ml of compound treated culture by broth microdilution method; type: functional; settings: Rhodococcus (subgen. Prescottella) equi; procedure, shortened: as §1
Prescottella equi [21] = test: Antibacterial activity against Rhodococcus equi ATCC 6939T harboring GyrA Ser83Arg mutation selected on 4 ug/ml of compound treated culture by broth microdilution method; type: functional, organism-based; procedure, shortened: as §1
Prescottella equi [22] = test: Antibacterial activity against Rhodococcus equi W5234 harboring GyrA Gly81Cys mutation selected on 4 ug/ml of compound treated culture by broth microdilution method; type: functional, organism-based; procedure, shortened: as §1
Prescottella equi [23] = test: Antibacterial activity against Rhodococcus equi ATCC 6939T harboring GyrA Gly81Cys mutation selected on 4 ug/ml of compound treated culture by broth microdilution method; type: functional; settings: Rhodococcus (subgen. Prescottella) equi; procedure, shortened: as §1
Prescottella equi [24] = test: Antibacterial activity against Rhodococcus equi ATCC 6939T harboring GyrA Ser83Ile mutation selected on 4 ug/ml of compound treated culture by broth microdilution method; type: functional, organism-based; procedure, shortened: as §1
Prescottella equi [25] = test: Antibacterial activity against Rhodococcus equi ATCC 6939T harboring GyrA Ser83Arg mutation selected on 6 ug/ml of compound treated culture by broth microdilution method; type: functional, organism-based; procedure, shortened: as §1

## O=C(O)c1cn(C2CC2)c2cc(N3CCNCC3)c(F)cc2c1=O [CIPROFLOXACIN]
Prescottella equi [1]
  MIC: 128 µg/mL (≈ 386 µM)
Prescottella equi [2]
  MIC: inactive
Prescottella equi [3]
  MIC: 64 µg/mL (≈ 193 µM)
Prescottella equi [4]
  MIC99: 0.42 µg/mL (≈ 1.27 µM)
Prescottella equi [5]
  MIC: 16 µg/mL (≈ 48.3 µM)
Prescottella equi [6]
  MIC: 4 µg/mL (≈ 12.1 µM)
Prescottella equi [7]
  MIC: 64 µg/mL (≈ 193 µM)
Prescottella equi [8]
  MIC: inactive
Prescottella equi [9]
  MIC: 64 µg/mL (≈ 193 µM)
Prescottella equi [10]
  MIC: inactive
Prescottella equi [11]
  MIC: 128 µg/mL (≈ 386 µM)
Prescottella equi [12]
  MIC: inactive
Prescottella equi [13]
  MIC: 2 µg/mL (≈ 6.04 µM)
Prescottella equi [14]
  MIC: inactive
Prescottella equi [15]
  MIC: 32 µg/mL (≈ 96.6 µM)
Prescottella equi [16]
  MIC: 64 µg/mL (≈ 193 µM)
Prescottella equi [17]
  MIC: 2 µg/mL (≈ 6.04 µM)
Prescottella equi [18]
  MIC: 32 µg/mL (≈ 96.6 µM)
Prescottella equi [19]
  MIC: 32 µg/mL (≈ 96.6 µM)
Prescottella equi [20]
  MIC: 16 µg/mL (≈ 48.3 µM)
Prescottella equi [21]
  MIC: inactive
Prescottella equi [22]
  MIC: inactive
Prescottella equi [23]
  MIC: 8 µg/mL (≈ 24.1 µM)
Prescottella equi [24]
  MIC: inactive
Prescottella equi [25]
  MIC: inactive
